Tests used:
[1] = Protein binding in human plasma assessed as fraction unbound; type: ADME, cell-free
[2] = molecular target: Cytochrome P450 2D6 (Homo sapiens, UniProt P10635); assay: Inhibition of CYP2D6 (unknown origin); type: ADME
[3] = molecular target: Mu-type opioid receptor (Homo sapiens) (UniProt P35372); assay: Agonist activity at recombinant human MOR expressed in CHOK1 cells assessed as increase in cAMP accumulation at 10 uM measured after 10 mins by HTRF assay relative to control; type: functional, cell-based
[4] = Protein binding in non-human primate plasma assessed as fraction unbound at 2 uM; type: ADME, cell-free, Macaca mulatta; conditions: rhesus monkey
[5] = Solubility of the compound in aqueous buffer at pH 5.5; type: physicochemical
[6] = Unbound clearance in iv dosed mouse plasma; type: ADME, organism-based; conditions: in vivo
[7] = Protein binding in mouse plasma assessed as fraction unbound; type: ADME, cell-free
[8] = Intrinsic clearance in human hepatocytes assessed per million cells; type: ADME, cell-based, Hepatocyte; conditions: read-out: CLH
[9] = Protein binding in dog plasma assessed as fraction unbound; type: ADME, cell-free, Canis lupus familiaris
[10] = Protein binding in rat plasma assessed as fraction unbound; type: ADME, cell-free
[11] = molecular target: Adenosine receptor A2a (Homo sapiens) (UniProt P29274); assay: Agonist activity at recombinant human full-length adenosine A2a receptor expressed in HEK293 cells assessed as effect on impedance at 10 uM by cellular dielectric spectroscopic method relative to control; type: functional, cell-based
[12] = Intrinsic clearance in rat hepatocytes assessed per million cells; type: ADME, cell-based, Hepatocyte; conditions: read-out: CLH
[13] = species: Rattus norvegicus; assay: Displacement of [3H]nitrendipine from L-type calcium channel dihydropyridine (nifedipine) binding site in rat brain 10 uM measured after 90 mins by scintillation counting method
[14] = molecular target: Histamine H1 receptor (Homo sapiens) (UniProt P35367); assay: Agonist activity at human H1 receptor expressed in HEK293 cells assessed as increase in calcium flux at 10 uM by fluorimetric method relative to control; type: functional, cell-based
[15] = molecular target: Androgen receptor (Homo sapiens) (UniProt P10275); assay: Displacement of [3H]methyltrienolone from human androgen receptor at 10 uM after 1440 mins by scintillation counting method
[16] = Primary phase half-life in dog at 0.3 mg/kg, iv via infusion for 0.5 hrs; type: ADME, organism-based, Canis lupus familiaris; conditions: in vivo, read-out: alphat1/2 (converted)
Outline: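 Dog IV pharmacokinetics, with half-life reported as two values: α (initial phase) and β (terminal phase) of the disposition profile.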

[17] = molecular target: Cannabinoid receptor 1 (Homo sapiens) (UniProt P21554); assay: Displacement of [3H]CP 55940 from recombinant human CB1 receptor at 10 uM after 120 mins by scintillation counting method
[18] = molecular target: Vasopressin V1a receptor (Homo sapiens) (UniProt P37288); assay: Agonist activity at human V1A receptor expressed in CHOK1 cells assessed as increase in calcium flux at 10 uM by fluorimetric method relative to control; type: functional, cell-based
[19] = molecular target: 5-hydroxytryptamine receptor 2A (Homo sapiens) (UniProt P28223); assay: Agonist activity at human 5-HT2A receptor expressed in HEK293 cells assessed as increase in IP1 accumulation at 10 uM measured after 30 mins by HTRF method relative to control; type: functional, cell-based
[20] = Intrinsic clearance in dog liver microsomes; type: ADME, Canis lupus familiaris, microsome; conditions: read-out: CLH
[21] = Drug recovery in bile duct-cannulated rat bile at 0.3 mg/kg, iv via infusion for 1 hr; type: ADME, organism-based; conditions: read-out: Drug recovery
[22] = molecular target: Mu-type opioid receptor (Homo sapiens) (UniProt P35372); assay: Displacement of [3H]DAMGO from recombinant human MOR at 10 uM after 120 mins by scintillation counting method
[23] = Clearance in dog blood at 0.3 mg/kg, iv via infusion for 0.5 hrs; type: ADME, organism-based, Canis lupus familiaris; conditions: whole blood
Outline: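 Blood clearance was calculated from the measured plasma clearance and the measured blood:plasma ratio.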

[24] = Permeability in RRCK cells; type: ADME, cell-based, Canis lupus familiaris, MDCKII-LE; conditions: dog, MDCK; read-out: permeability
[25] = molecular target: Endothelin-1 receptor (Homo sapiens) (UniProt P25101); assay: Agonist activity at human ETA receptor expressed in SK-N-MC cells assessed as increase in calcium flux at 10 uM by fluorimetric method relative to control; type: functional, cell-based
[26] = molecular target: D(1A) dopamine receptor (Homo sapiens) (UniProt P21728); assay: Displacement of [3H]SCH 23390 from recombinant human D1 receptor at 10 uM after 60 mins by scintillation counting method
[27] = molecular target: Beta-2 adrenergic receptor (Homo sapiens) (UniProt P07550); assay: Antagonist activity at recombinant human beta2 receptor expressed in CHOK1 cells assessed as inhibition of isoproterenol-induced cAMP accumulation at 10 uM after 30 mins by HTRF assay relative to control; type: functional, cell-based
[28] = molecular target: Cannabinoid receptor 1 (Homo sapiens) (UniProt P21554); assay: Agonist activity at recombinant human CB1 receptor expressed in CHOK1 cells assessed as increase in cAMP accumulation at 10 uM after 20 mins by HTRF assay relative to control; type: functional, cell-based
[29] = molecular target: D(2) dopamine receptor (Homo sapiens) (UniProt P14416); assay: Agonist activity at recombinant human D2S receptor expressed in HEK293 cells assessed as effect on impedance at 10 uM by cellular dielectric spectroscopic method relative to control; type: cell-based
[30] = molecular target: 5-hydroxytryptamine receptor 4 (Homo sapiens) (UniProt Q13639); assay: Agonist activity at recombinant human 5-HT4E expressed in CHOK1 cells assessed as increase in cAMP accumulation at 10 uM measured after 30 mins by HTRF assay relative to control; type: functional, cell-based
[31] = Inhibition of sodium channel site2 (unknown origin) by radioligand binding assay relative to control; parameters: species or system Homo sapiens
[32] = molecular target: Sodium channel protein type 8 subunit alpha (Homo sapiens, UniProt Q9UQD0); assay: Inhibition of human Nav1.6 expressed in HEK cells by patch clamp electrophysiology method; type: cell-based
[33] = molecular target: Type-1 angiotensin II receptor (Homo sapiens) (UniProt P30556); assay: Antagonist activity at recombinant human AT1 receptor expressed in HEK293 cells assessed as inhibition of angiotensin2-induced calcium flux at 10 uM by spectrophotometric method relative to control; type: functional, cell-based
[34] = molecular target: cGMP-inhibited 3',5'-cyclic phosphodiesterase 3B (Homo sapiens) (UniProt Q13370); assay: Inhibition of recombinant human PDE3B at 10 uM using [3H]cAMP as substrate measured after 20 mins by scintillation counting method relative to control
[35] = molecular target: Glucocorticoid receptor (Homo sapiens) (UniProt P04150); assay: Displacement of [3H]dexamethasone from human glucocorticoid receptor at 10 uM after 360 mins by scintillation counting method
[36] = molecular target: Sodium channel protein type 5 subunit alpha (Homo sapiens, UniProt Q14524); assay: Inhibition of human Nav1.5 by Q-patch clamp electrophysiology method
[37] = Inhibition of cynomolgus monkey Nav1.7 expressed in HEK cells by automated patchXpress electrophysiology method; type: cell-based; conditions: Macaca fascicularis, HEK293
[38] = molecular target: Sodium channel protein type 2 subunit alpha (Homo sapiens, UniProt Q99250); assay: Inhibition of human Nav1.2 expressed in HEK cells by patch clamp electrophysiology method; type: cell-based
[39] = Renal clearance in rat at 0.3 mg/kg, iv via infusion for 1 hr; type: ADME, organism-based, Kidney; conditions: in vivo
[40] = molecular target: Voltage-gated inwardly rectifying potassium channel KCNH2 (Homo sapiens, UniProt Q12809); assay: Displacement of [3H]Dofetilide from recombinant human ERG after 60 mins by scintillation counting method
[41] = Unbound clearance in dog plasma at 0.3 mg/kg, iv via infusion for 0.5 hrs; type: ADME, organism-based, Canis lupus familiaris; conditions: in vivo

Chain of Cannabinoid receptor 1 (Homo sapiens) (P21554 whole entry): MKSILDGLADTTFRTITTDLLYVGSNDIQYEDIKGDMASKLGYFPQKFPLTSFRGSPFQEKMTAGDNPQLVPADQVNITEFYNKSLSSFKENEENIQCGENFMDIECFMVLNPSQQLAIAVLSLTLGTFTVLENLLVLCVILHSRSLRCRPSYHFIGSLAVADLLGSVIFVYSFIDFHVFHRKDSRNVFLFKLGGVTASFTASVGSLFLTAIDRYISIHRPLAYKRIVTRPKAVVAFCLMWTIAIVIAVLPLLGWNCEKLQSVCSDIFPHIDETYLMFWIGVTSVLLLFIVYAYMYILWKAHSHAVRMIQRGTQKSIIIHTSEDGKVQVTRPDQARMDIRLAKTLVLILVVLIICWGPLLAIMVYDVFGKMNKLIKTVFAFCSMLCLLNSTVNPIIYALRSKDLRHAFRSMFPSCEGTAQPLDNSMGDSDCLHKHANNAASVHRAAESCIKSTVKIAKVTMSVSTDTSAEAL
Chain of Mu-type opioid receptor (Homo sapiens) (P35372 whole entry, the tested form may be a part): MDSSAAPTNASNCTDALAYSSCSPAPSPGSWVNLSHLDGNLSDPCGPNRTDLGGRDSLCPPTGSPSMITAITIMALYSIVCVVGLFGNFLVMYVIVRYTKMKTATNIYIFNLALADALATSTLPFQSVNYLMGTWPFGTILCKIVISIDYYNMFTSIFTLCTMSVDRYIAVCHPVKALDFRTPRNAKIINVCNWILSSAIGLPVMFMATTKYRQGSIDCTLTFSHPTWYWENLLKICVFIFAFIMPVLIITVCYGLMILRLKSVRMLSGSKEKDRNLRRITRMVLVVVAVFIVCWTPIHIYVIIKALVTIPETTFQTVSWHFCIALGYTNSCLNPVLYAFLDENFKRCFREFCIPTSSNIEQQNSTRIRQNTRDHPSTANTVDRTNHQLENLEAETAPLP
Chain of Sodium channel protein type 5 subunit alpha (Q14524 whole entry): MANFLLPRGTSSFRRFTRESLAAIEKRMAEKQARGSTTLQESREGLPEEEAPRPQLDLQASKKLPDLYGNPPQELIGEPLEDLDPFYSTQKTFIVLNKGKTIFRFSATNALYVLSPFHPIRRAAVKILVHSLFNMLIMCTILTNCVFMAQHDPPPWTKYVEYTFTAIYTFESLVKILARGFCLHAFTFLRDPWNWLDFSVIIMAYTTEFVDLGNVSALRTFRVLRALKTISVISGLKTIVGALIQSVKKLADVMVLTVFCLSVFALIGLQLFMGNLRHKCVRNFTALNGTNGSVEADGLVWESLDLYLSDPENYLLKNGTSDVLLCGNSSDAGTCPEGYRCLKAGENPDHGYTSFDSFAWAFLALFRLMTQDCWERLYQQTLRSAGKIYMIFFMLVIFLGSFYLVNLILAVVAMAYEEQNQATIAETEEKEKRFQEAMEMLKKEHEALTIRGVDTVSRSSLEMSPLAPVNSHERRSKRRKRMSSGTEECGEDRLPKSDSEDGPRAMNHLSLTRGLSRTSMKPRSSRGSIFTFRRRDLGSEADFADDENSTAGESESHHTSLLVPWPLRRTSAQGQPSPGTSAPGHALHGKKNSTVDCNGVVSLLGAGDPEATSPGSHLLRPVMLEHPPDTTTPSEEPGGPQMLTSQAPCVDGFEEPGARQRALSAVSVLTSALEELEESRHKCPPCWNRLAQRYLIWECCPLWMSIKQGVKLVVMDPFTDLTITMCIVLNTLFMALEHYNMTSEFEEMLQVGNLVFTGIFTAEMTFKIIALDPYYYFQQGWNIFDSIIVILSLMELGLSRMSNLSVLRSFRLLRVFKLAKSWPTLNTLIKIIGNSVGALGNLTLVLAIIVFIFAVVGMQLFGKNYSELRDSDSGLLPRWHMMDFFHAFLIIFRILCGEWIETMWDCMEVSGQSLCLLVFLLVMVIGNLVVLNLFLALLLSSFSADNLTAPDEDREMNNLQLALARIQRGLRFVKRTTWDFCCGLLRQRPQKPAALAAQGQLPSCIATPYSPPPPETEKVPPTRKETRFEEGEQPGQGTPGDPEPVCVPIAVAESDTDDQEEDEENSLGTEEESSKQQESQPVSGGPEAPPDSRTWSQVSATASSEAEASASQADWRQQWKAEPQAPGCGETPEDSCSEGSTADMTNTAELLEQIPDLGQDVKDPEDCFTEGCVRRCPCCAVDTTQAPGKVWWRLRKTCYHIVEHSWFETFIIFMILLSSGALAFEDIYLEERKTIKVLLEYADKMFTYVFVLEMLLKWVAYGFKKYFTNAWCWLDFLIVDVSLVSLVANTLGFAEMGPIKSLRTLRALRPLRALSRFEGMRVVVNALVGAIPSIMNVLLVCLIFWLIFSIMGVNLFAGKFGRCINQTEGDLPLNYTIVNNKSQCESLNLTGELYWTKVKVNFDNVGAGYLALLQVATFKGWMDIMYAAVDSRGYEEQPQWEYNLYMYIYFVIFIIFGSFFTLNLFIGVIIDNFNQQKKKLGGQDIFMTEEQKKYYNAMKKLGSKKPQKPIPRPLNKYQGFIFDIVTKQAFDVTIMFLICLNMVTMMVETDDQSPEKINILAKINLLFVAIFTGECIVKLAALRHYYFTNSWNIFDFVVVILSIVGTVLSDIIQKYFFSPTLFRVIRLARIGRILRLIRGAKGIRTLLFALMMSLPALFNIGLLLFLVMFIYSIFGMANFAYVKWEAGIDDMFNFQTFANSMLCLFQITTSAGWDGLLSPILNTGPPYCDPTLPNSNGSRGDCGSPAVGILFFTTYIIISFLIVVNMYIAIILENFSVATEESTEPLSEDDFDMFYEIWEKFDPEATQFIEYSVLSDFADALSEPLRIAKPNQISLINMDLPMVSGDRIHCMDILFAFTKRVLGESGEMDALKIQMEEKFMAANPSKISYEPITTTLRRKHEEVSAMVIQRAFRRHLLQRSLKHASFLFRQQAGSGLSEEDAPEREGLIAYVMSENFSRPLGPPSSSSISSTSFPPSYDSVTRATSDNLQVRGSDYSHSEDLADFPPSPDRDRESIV
Chain of Histamine H1 receptor (Homo sapiens) (P35367 whole entry): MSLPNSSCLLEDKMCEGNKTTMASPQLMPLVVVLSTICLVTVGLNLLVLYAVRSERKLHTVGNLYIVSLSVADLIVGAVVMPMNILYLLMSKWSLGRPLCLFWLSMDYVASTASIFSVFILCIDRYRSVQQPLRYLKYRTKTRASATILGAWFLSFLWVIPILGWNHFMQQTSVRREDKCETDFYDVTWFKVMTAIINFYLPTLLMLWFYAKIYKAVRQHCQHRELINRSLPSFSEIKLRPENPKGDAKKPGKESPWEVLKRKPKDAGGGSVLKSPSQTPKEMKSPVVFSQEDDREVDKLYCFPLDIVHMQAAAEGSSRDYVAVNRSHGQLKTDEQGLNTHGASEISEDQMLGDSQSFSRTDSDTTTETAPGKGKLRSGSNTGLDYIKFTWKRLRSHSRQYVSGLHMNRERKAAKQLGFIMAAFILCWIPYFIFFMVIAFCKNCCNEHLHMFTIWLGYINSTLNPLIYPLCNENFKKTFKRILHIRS
Chain of Cytochrome P450 2D6 (P10635 whole entry): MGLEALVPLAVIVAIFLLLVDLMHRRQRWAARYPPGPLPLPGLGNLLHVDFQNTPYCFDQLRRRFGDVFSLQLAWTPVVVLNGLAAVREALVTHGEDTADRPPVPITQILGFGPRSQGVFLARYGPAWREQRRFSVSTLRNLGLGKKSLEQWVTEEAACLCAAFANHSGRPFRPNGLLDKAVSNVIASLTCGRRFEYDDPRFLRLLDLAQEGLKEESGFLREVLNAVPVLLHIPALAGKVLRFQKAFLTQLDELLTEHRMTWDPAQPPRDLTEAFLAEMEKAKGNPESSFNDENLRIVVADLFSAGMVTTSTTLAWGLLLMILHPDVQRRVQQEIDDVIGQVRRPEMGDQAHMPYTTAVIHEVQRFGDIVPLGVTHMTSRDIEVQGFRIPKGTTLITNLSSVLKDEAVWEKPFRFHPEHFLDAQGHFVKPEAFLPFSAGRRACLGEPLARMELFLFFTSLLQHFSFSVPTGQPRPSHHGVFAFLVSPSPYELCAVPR
Chain of Beta-2 adrenergic receptor (Homo sapiens) (P07550 whole entry, looked up): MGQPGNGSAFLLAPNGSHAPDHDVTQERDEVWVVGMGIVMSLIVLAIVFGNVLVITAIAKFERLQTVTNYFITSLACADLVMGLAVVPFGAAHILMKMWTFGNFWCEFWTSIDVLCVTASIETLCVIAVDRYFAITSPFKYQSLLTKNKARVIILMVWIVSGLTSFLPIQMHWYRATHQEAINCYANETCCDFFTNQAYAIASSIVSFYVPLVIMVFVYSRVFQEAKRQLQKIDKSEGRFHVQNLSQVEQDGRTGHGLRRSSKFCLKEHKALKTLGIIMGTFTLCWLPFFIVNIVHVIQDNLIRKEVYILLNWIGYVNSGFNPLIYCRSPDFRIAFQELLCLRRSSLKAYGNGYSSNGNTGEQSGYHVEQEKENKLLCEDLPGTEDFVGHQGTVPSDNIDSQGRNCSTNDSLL
Chain of Adenosine receptor A2a (Homo sapiens) (P29274 whole entry): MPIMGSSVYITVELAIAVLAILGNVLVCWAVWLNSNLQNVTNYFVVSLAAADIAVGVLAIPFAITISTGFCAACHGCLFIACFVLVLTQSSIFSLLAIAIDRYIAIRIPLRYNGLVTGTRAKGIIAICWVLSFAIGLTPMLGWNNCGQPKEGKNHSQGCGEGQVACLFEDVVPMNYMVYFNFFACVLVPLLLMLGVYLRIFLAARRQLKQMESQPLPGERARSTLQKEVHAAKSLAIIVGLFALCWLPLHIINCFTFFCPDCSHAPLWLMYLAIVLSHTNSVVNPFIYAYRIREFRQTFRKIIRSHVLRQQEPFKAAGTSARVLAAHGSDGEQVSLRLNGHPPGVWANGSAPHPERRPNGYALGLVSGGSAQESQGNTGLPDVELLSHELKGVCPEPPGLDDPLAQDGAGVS

Compound: N#Cc1cc(S(=O)(=O)Nc2ncns2)ccc1Oc1ccc(-c2cccc(C(F)(F)F)c2)cc1-c1ccnc(CNCCC2CCNCC2)c1
- fraction unbound [1]: 0.00497
- IC50 [2]: 8830 nM
- Activity [3]: 21%
- fraction unbound at 2 µM [4]: 0.001
- solubility [5]: > 1840 µg/mL
- CL free [6]: 12989 mL/min/kg
- fraction unbound [7]: 0.00281
- hepatocyte CLint [8]: 6.5 µL/min/1e6 cells
- fraction unbound [9]: 0.00374
- fraction unbound [10]: 0.00275
- Activity [11]: -2%
- hepatocyte CLint [12]: < 6 µL/min/1e6 cells
- inhibition [13]: 31%
- Activity [14]: 4%
- inhibition [15]: 27%
- half-life [16]: 3.42 min
- inhibition [17]: 21%
- Activity [18]: -4%
- Activity [19]: -1%
- microsomal CLint [20]: < 18.1 µL/min/mg
- dose excreted at 1 h [21]: 74%
- inhibition [22]: 46%
- clearance [23]: 39.8 mL/min/kg
- Papp [24]: 0.62 ×10⁻⁶ cm/s
- Activity [25]: 8%
- inhibition [26]: 60%
- inhibition [27]: 11%
- Activity [28]: -7%
- Activity [29]: -2%
- Activity [30]: 0%
- IC50 [31]: 48 nM
- Ki [31]: 43 nM
- IC50 [32]: 5.46 to 5.8 nM
- inhibition [33]: -2%
- inhibition [34]: -1%
- inhibition [35]: 36.1%
- IC50 [36]: 12800 nM
- IC50 [37]: < 0.03 nM
- IC50 [38]: 2.52 to 3 nM
- CL renal at 1 h [39]: 0.0322 mL/min/kg
- Ki [40]: 1090 nM
- CL free [41]: 4759 mL/min/kg
